Results of several laboratories.
Protocols differ between the studies behind these lines.

For `CCCCCn1nc(C(=O)Nc2cccc3ccccc23)c2ccccc21`, the half-life was 5.4 h (male Long-Evans rat; plasma; intraperitoneal; 3 mg/kg).
For `N=c1c2c(-c3ccccc3)c(-c3ccccc3)n(Cc3ccccc3)c2ncn1[C@H]1CC[C@H](O)CC1`, the half-life was 8.9 h (male Sprague-Dawley rat; plasma; oral; 2 mg/kg; single dose).
For `CCCC[C@@H]1NC(=O)[C@H](Cc2ccc(O)cc2)NC(=O)[C@@H]2CCCN2C(=O)[C@H](CC(=O)O)NC(=O)[C@H](C)NC(=O)[C@H](Cc2ccccc2)NC(=O)[C@@H]2CSCCC(=O)N3CN(CN(C3)C(=O)CCSC[C@@H](C(=O)N[C@@H](CNC(=O)CCc3cn(CCOCCOCCOCCN(CCOCCOCCOCCC(=O)N[C@H]4CSCCC(=O)N5CN6CN(C5)C(=O)CCSC[C@H](NC(=O)[C@@H](CC(=O)O)NC(=O)[C@H](Cc5cccc7ccccc57)NC(=O)[C@@H]5CCCN5C4=O)C(=O)N[C@@H](CCSC)C(=O)N[C@@H](CCCCNC(=N)N)C(=O)N[C@@H](CC(=O)O)C(=O)N[C@@H](Cc4c[nH]c5ccccc45)C(=O)N[C@@H](CO)C(=O)N[C@@H]([C@@H](C)O)C(=O)N4CCC[C@H]4C(=O)N4C[C@H](O)C[C@H]4C(=O)N[C@@H](Cc4c[nH]c5ccccc45)C(=O)N[C@H](C(N)=O)CSCCC6=O)CCOCCOCCOCCn4cc(CCC(=O)NC[C@H](NC(=O)[C@@H]5CSCCC(=O)N6CN7CN(C6)C(=O)CCSC[C@H](NC(=O)[C@H](Cc6ccc(O)cc6)NC(=O)[C@@H]6CCCN6C(=O)[C@@H](C)NC(=O)[C@H](CCC(=O)O)NC(=O)[C@@H]6CCCN6C(=O)[C@H](CC(C)(C)C)NC(=O)[C@@H](NC(C)=O)CSCCC7=O)C(=O)N[C@@H](Cc6ccccc6)C(=O)N[C@@H](C)C(=O)N[C@@H](CC(=O)O)C(=O)N6CCC[C@H]6C(=O)N[C@@H](Cc6ccc(O)cc6)C(=O)N[C@@H](CCCC)C(=O)N5)C(N)=O)nn4)nn3)C(N)=O)NC1=O)C(=O)CCSC[C@H](NC(C)=O)C(=O)N[C@@H](CC(C)(C)C)C(=O)N1CCC[C@H]1C(=O)N[C@@H](CCC(=O)O)C(=O)N[C@H](C)C(=O)N1CCC[C@H]1C(=O)N[C@@H](Cc1ccc(O)cc1)C(=O)N2`, the half-life was 3.6 h (rat; plasma; intravenous; 2 mg/kg).
For `O=C([O-])C(=O)[O-].[NH-][C@@H]1CCCC[C@H]1[NH-].[Pt+4]` (relative stereo), the half-life was 1.53 h (rat; plasma; oral; 10 mg/kg).
For `Cl.Cl.O=C(CCN1CCCCC1)c1ccc(-c2ccc(C(=O)CCN3CCCCC3)cc2)cc1`, the half-life was 7.54 h (Sprague-Dawley rat; plasma; oral; 50 mg/kg).
For `[2H]C([2H])([2H])n1cc2cc(Nc3nc(=O)n(Cc4ncn(C)n4)c(=O)n3Cc3cc(F)c(F)cc3F)c(Cl)cc2n1`, the half-life was 3.68 h (male Sprague-Dawley rat; plasma; intravenous; 5 mg/kg).
The half-life of `O=C(Nc1cccnn1)N1CCN([C@@H]2CCOc3cc(C(F)(F)F)ccc32)CC1` is reported as 3.3 h (male Sprague-Dawley rat; plasma; oral; 0.3 mg/kg).
For `Cn1cnc(Cn2c(=O)[nH]/c(=N\c3cc4cn(C)nc4cc3Cl)n(Cc3cc(F)c(F)cc3F)c2=O)n1`, the half-life was 3.29 h (male Sprague-Dawley rat; plasma; intravenous; 5 mg/kg).
`CCCC[C@@H]1NC(=O)[C@H](Cc2ccc(O)cc2)NC(=O)[C@@H]2CCCN2C(=O)[C@H](CC(=O)O)NC(=O)[C@H](C)NC(=O)[C@H](Cc2ccccc2)NC(=O)[C@@H]2CSCCC(=O)N3CN(CN(C3)C(=O)CCSC[C@H](NC(C)=O)C(=O)N[C@@H](CC(C)(C)C)C(=O)N[C@@H](CCC(=O)O)C(=O)N[C@@H](CCC(=O)O)C(=O)N[C@H](CCCCNC(=O)CCc3cn(CCOCCOCCOCCOCCOCCC(=O)N[C@H]4CSCCC(=O)N5CN6CN(C5)C(=O)CCSC[C@H](NC(=O)[C@@H](CC(=O)O)NC(=O)[C@H](Cc5cccc7ccccc57)NC(=O)[C@@H]5CCCN5C4=O)C(=O)N[C@@H](CCSC)C(=O)N[C@@H](CCCCNC(=N)N)C(=O)N[C@@H](CC(=O)O)C(=O)N[C@@H](Cc4c[nH]c5ccccc45)C(=O)N[C@@H](CO)C(=O)N[C@@H]([C@@H](C)O)C(=O)N4CCC[C@H]4C(=O)N4C[C@H](O)C[C@H]4C(=O)N[C@@H](Cc4c[nH]c5ccccc45)C(=O)N[C@H](C(N)=O)CSCCC6=O)nn3)C(=O)N3CCC[C@H]3C(=O)N[C@@H](Cc3ccc(O)cc3)C(=O)N2)C(=O)CCSC[C@@H](C(N)=O)NC1=O` has a half-life of 1.7 h (rat; plasma; intravenous; 2 mg/kg).
`COC(=O)C(NC(=O)c1cn(CCCCCF)c2ccccc12)C(C)(C)C` (centres unmarked) has a half-life of 10.3 h (male Sprague-Dawley rat; plasma; subcutaneous; 100 µg/kg).
`COc1ccc2c3c1O[C@H]1C[C@@H](OC(=O)c4ccccc4)C=C[C@@]31CCN(C)C2` has a half-life of 1.95 h (rat; brain; intravenous; 5 mg/kg).
With `CC(C)C[C@@H]1NC(=O)[C@H](CC(=O)O)NC(=O)[C@H](Cc2ccccc2)NC(=O)[C@H](Cc2c[nH]cn2)NC(=O)[C@H]([C@@H](C)O)NC(=O)[C@H](Cc2ccccc2)NC(=O)[C@@H](NC(=O)[C@H](C)NC(=O)COCCOCCNC(=O)COCCOCCNC(=O)CC[C@H](NC(=O)CCCCCCCCCCCCCCCCC(=O)O)C(=O)O)CSSC[C@@H](C(=O)O)NC(=O)[C@H](Cc2ccccc2)NC(=O)[C@@H]2CCCN2C(=O)[C@H](Cc2c[nH]c3ccccc23)NC(=O)[C@H](CC(C)C)NC1=O` the half-life was 4.17 h (male Sprague-Dawley rat; plasma; intravenous).
For `[2H]C([2H])(c1cc(F)c(F)cc1F)n1c(=O)n(Cc2ncn(C)n2)c(=O)[nH]/c1=N\c1cc2cn(C)nc2cc1Cl`, the half-life was 3.37 h (male Sprague-Dawley rat; plasma; intravenous; 5 mg/kg).
The half-life of `Cc1ncc(C)n2nc(/C=C/c3nc(N4CCCC4)cc(N4CCOCC4)n3)nc12` is reported as 4.6 h (male Sprague-Dawley rat; plasma; intravenous; 0.1 mg/kg).
